Screening data as filed in PubChem.
Only some compounds are listed: those with a hit (about 2.3% of all), similar ones and a draw of the others.
TRPC4 PAM – TRPC4 (mouse) allosteric potentiation. B-score at 10 µM. HEK293 TRPC4beta/mu-opioid, DAMGO EC20, Fluo-4 Ca2+ flux; stronger effect = higher value. Q9QUQ5. hit rate 0.42% among 310,000;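 active = B-score of calcium response area above 5 SD of library B-scores, with initial fluorescence ratio within 5 SD of library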;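 note: B-score of integrated fluorescence ratio over time as area under calcium response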
Target sequence (Q9QUQ5 whole entry, looked up): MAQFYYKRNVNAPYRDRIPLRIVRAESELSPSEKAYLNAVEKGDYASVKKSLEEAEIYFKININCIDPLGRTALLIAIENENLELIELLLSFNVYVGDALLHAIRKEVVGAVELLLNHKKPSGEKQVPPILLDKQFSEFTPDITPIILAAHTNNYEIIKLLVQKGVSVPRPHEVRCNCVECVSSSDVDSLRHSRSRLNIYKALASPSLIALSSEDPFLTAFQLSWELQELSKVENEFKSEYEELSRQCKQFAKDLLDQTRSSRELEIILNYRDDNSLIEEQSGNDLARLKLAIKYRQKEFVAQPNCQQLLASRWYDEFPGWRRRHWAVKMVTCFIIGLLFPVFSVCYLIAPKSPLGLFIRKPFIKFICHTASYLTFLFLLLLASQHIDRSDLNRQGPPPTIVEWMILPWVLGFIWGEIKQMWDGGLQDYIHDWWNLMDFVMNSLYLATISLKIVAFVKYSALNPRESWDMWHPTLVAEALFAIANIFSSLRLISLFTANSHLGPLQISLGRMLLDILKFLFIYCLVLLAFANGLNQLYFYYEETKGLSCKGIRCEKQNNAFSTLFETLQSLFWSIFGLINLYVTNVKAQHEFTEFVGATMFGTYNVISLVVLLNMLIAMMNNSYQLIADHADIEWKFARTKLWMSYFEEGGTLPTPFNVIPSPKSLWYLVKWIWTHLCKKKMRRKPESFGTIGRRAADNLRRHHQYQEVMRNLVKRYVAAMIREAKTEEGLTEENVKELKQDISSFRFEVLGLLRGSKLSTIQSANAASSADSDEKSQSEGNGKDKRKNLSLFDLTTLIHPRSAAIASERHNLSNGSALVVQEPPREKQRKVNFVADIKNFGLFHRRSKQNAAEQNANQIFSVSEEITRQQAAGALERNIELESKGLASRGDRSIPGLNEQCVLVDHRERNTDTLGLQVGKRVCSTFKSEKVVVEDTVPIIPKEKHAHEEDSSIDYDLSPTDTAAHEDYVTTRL
TRPC4 block – inhibitors of mouse TRPC4 channel | HEK293 TRPC4beta/mu-opioid, DAMGO-evoked Fluo4 calcium flux; stronger effect = lower value | B-score at 10 µM | hit rate 0.39% among 300,000 | AID 2247;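 active = B-score over 3 SD under the library average, no early fluorescence shift, positive overall ratio signal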
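Assay system – HEK293 line stably carrying TRPC4beta and mu-opioid receptor · Doses – single dose · Detection – Fluo4 calcium-dye fluorescence, kinetic read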
TRPC6 inh – inhibitors of mouse TRPC6 channel | HEK293-TRPC6, membrane potential dye, ACh-evoked depolarization; stronger effect = lower value | B-score at 10 µM | hit rate 1.1% among 310,000;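 active = B-score under library mean minus 3 SD, initial fluorescence not abnormally high, positive integrated signal ratio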;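 note: B-score derived from integrated fluorescence ratio over the kinetic read; more negative B-score means stronger inhibition of depolarization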
TRPC6 activator – activators of mouse TRPC6 channel | Q61143 | HEK293-TRPC6 membrane potential dye fluorescence; stronger effect = higher value | B-score at 10 µM | hit rate 0.13% among 310,000;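 active = B-score of the integrated fluorescence ratio above library mean plus 3 SD, and starting fluorescence ratio within library mean plus 5 SD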;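 note: higher score means more depolarization so channel activation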
TRPC4 agonist – activators of mouse TRPC4 channel; HEK293 TRPC4beta/mu-opioid, Fluo4 calcium fluorescence; stronger effect = higher value; hit rate 0.49% among 310,000; Q9QUQ5; B-score at 10 µM;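 active = B-score above 5 SD of library B-scores, and initial fluorescence ratio not above library mean plus 5 SD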;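 note: positive B-score marks a calcium rise read as TRPC4 activation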
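System – HEK293 cells stably co-expressing mouse TRPC4beta and mu-opioid receptor · Signal – Fluo4 calcium-sensitive dye fluorescence, kinetic, 1 Hz baseline · Benchmarks – buffer (low) and maximal DAMGO (high) · Read-out – B score of integrated fluorescence ratio per well · Incubation – dye loading 45 min room temperature, 110 s kinetic read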
An asterisk follows results filed as active; ! = not confirmed by another sample.

Screening CCOc1ccc(/C=N/NC(=O)C(O)c2ccccc2)c(O)c1 (stereo not drawn) returned TRPC4 PAM inactive, TRPC4 block inactive, TRPC6 inh inactive, TRPC6 activator inactive and TRPC4 agonist inactive.
CCc1ccc(NC(=O)CCCNC(=O)Cn2cnc3sc(C)c(C)c3c2=O)cc1 was read as TRPC4 PAM inactive, TRPC4 block inactive, TRPC6 inh inactive, TRPC6 activator inactive and TRPC4 agonist inactive.
For O=C(NC(=S)NNC(=O)[C@H]1C[C@@H]1c1ccccc1)c1cccc(F)c1 the results were TRPC4 PAM inactive, TRPC4 block inactive, TRPC6 inh inactive, TRPC6 activator inactive and TRPC4 agonist 211*.
Screening CCc1c(C(=O)N2CCCN(C)CC2)csc1C returned TRPC4 PAM inactive, TRPC4 block -6*, TRPC6 inh inactive, TRPC6 activator inactive and TRPC4 agonist inactive.
O=C1OC2(O)C3C4C=CC(C4)C3C(=O)N2c2ccccc21 (stereo not drawn) was read as TRPC4 PAM inactive, TRPC4 block inactive, TRPC6 inh inactive, TRPC6 activator inactive and TRPC4 agonist inactive.
For CCOC(=O)C1=NN(c2ccccc2C)C2=NC(C)=C(C(=O)OC)C(c3cccc(OC)c3)N12 (stereo not drawn) the results were TRPC4 PAM inactive, TRPC4 block -5*, TRPC6 inh inactive, TRPC6 activator inactive and TRPC4 agonist inactive.
`COC(=O)C1=C(C(=O)OC)[C@@H]2Nc3ccccc3[C@@]23C[C@@H](C(=O)OC)N(C(=O)c2ccco2)C3=N1` gave TRPC4 PAM inactive, TRPC4 block inactive, TRPC6 inh inactive, TRPC6 activator inactive and TRPC4 agonist inactive.
C#CCN1c2ccccc2Sc2cccnc21 was read as TRPC4 PAM inactive, TRPC4 block inactive, TRPC6 inh inactive, TRPC6 activator inactive and TRPC4 agonist inactive.
`Cc1c(C(=O)NCCc2ccccc2)oc2ccccc12` gave TRPC4 PAM 22*, TRPC4 block inactive, TRPC6 inh inactive, TRPC6 activator inactive and TRPC4 agonist inactive.
For Cc1nc(-n2nnc3ccccc32)c2c3c(sc2n1)CCCC3 the results were TRPC4 PAM inactive, TRPC4 block inactive, TRPC6 inh inactive, TRPC6 activator inactive and TRPC4 agonist inactive.
Screening COCCN(C(=O)CCC(=O)Nc1cc(C)on1)C(C(=O)NC(C)(C)C)c1cccc(OC)c1OC (stereo not drawn) returned TRPC4 PAM inactive, TRPC4 block inactive, TRPC6 inh inactive, TRPC6 activator inactive and TRPC4 agonist inactive.
Screening Cc1nc(NC(=O)c2ccc(Br)o2)ccc1Br returned TRPC4 PAM inactive, TRPC4 block inactive, TRPC6 inh inactive, TRPC6 activator inactive and TRPC4 agonist inactive.
`Cc1cccc(OCCCOc2cccc3cccnc23)c1C` gave TRPC4 PAM 11*, TRPC4 block inactive, TRPC6 inh inactive, TRPC6 activator inactive and TRPC4 agonist inactive.
`CC(NC(=O)C1CC1)C(c1cccs1)N1CCN(c2ccccc2)CC1` (stereo not drawn) gave TRPC4 PAM inactive, TRPC4 block inactive, TRPC6 inh inactive, TRPC6 activator inactive and TRPC4 agonist 44*.
CN1CCN(CC(=O)Nc2c(C#N)cnn2-c2ccccc2)CC1 was read as TRPC4 PAM inactive, TRPC4 block inactive, TRPC6 inh inactive, TRPC6 activator inactive and TRPC4 agonist 59*.
O=C(c1ccccc1)N1CCN(Cc2c[nH]c3ccccc23)CC1 was read as TRPC4 PAM inactive, TRPC4 block inactive, TRPC6 inh inactive, TRPC6 activator inactive and TRPC4 agonist inactive.
`CC1(c2ccc(OC(F)F)cc2)NC(=O)N(CC(=O)Nc2cccnc2Cl)C1=O` (stereo not drawn) gave TRPC4 PAM inactive, TRPC4 block inactive, TRPC6 inh inactive, TRPC6 activator inactive and TRPC4 agonist 62*.
Screening CC1(/[N+]([O-])=C/c2ccc(F)cc2)CCCCC1=O (stereo not drawn) returned TRPC4 PAM inactive, TRPC4 block inactive, TRPC6 inh inactive, TRPC6 activator inactive and TRPC4 agonist inactive.
Screening CNCC[C@H](Oc1cccc2ccccc12)c1cccs1 returned TRPC4 PAM inactive, TRPC4 block inactive, TRPC6 inh -5.67*!, TRPC6 activator inactive and TRPC4 agonist inactive.
For O=C(COC(=O)c1ccccc1C(=O)N1CCN(c2ccccc2)CC1)Nc1ccc(F)cc1 the results were TRPC4 PAM 17*, TRPC4 block inactive, TRPC6 inh inactive, TRPC6 activator inactive and TRPC4 agonist inactive.
`COc1ccc(NC(=O)CN(C)C(=O)CSCc2c(C)noc2C)cc1` gave TRPC4 PAM inactive, TRPC4 block inactive, TRPC6 inh inactive, TRPC6 activator inactive and TRPC4 agonist inactive.
COc1ccc2c(c1)sc(N)[n+]2Cc1cc(C)cc2cccnc12 was read as TRPC4 PAM inactive, TRPC4 block -5*, TRPC6 inh inactive, TRPC6 activator inactive and TRPC4 agonist inactive.
O=C(OCC(=O)N1CCCC1)c1cc(F)c(F)cc1Cl was read as TRPC4 PAM inactive, TRPC4 block inactive, TRPC6 inh inactive, TRPC6 activator inactive and TRPC4 agonist inactive.
CCCCCCNc1c([N+](=O)[O-])c(=O)sc2ccccc12 was read as TRPC4 PAM inactive, TRPC4 block inactive, TRPC6 inh inactive, TRPC6 activator inactive and TRPC4 agonist inactive.
Screening O=[N+]([O-])c1ccccc1CN1CCN(Cc2c[nH]c3ccccc23)CC1 returned TRPC4 PAM inactive, TRPC4 block -7*, TRPC6 inh inactive, TRPC6 activator inactive and TRPC4 agonist inactive.
C/C(=N\O)C(=O)OC1CC(C)CCC1C(C)C (stereo not drawn) was read as TRPC4 PAM 13*, TRPC4 block inactive, TRPC6 inh inactive, TRPC6 activator inactive and TRPC4 agonist inactive.
CC(=O)c1ccc(Nc2nc(C)cc(C)n2)cc1 was read as TRPC4 PAM inactive, TRPC4 block inactive, TRPC6 inh inactive, TRPC6 activator inactive and TRPC4 agonist inactive.
`COc1ccc2cc3cc(C(=O)NCCN4CCc5ccccc5C4)oc3nc2c1` gave TRPC4 PAM inactive, TRPC4 block inactive, TRPC6 inh inactive, TRPC6 activator inactive and TRPC4 agonist inactive.
Screening Cc1ccc(-c2nnn(CC(=O)N(Cc3ccco3)C(C(=O)NC3CCCC3)c3cccs3)n2)o1 (stereo not drawn) returned TRPC4 PAM inactive, TRPC4 block inactive, TRPC6 inh inactive, TRPC6 activator inactive and TRPC4 agonist inactive.
`CN1CCCC(OC(=O)c2cc(F)c(F)c(F)c2F)C1` (stereo not drawn) gave TRPC4 PAM inactive, TRPC4 block inactive, TRPC6 inh inactive, TRPC6 activator inactive and TRPC4 agonist inactive.
